The values that follow come from ChEMBL document CHEMBL2086316, “Synthesis and structure-activity relationships of pyrazolo[1,5-a]pyridine derivatives: potent and orally active antagonists of corticotropin-releasing factor 1 receptor” (J Med Chem, 2012).

Data set [1] is described as follows: Clearance in CD1 (ICR) mouse at 3 mg/kg, iv. The settings on record: in vivo. It is filed as ADME, organism-based. Further details: dose 3 mg/kg, route intravenous. The procedure, abridged: (§1)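 Male fasted CD1 (ICR) mice dosed i.v. 3 mg/kg or p.o. 10 mg/kg (10 mL/kg each). Vehicle was DMSO/5% glucose with 1/250 volume 5 mol/L HCl (1:19 i.v., 1:9 p.o.). Vena cava blood was drawn at 0.083 (i.v. only), 0.25, 0.5, 1, 2, 4, 6, 8 and 24 h, n = 4 per time point. Plasma was extracted and assayed by reversed-phase HPLC with fluorescence detection. Values are the mean of four animals.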

A short description of data set [2]: Volume of distribution at steady state in CD1 (ICR) mouse 3 mg/kg, iv. It is filed as ADME, organism-based. Set-up: dose 3 mg/kg, route intravenous. The conditions noted are these: in vivo, read-out: Vdss. In a few lines:
as §1

A short description of data set [3]: AUC in CD1 (ICR) mouse at 3 mg/kg, iv. It is filed as ADME, organism-based. Further details: dose 3 mg/kg, route intravenous. The conditions noted are these: plasma. The procedure, abridged:
as §1

A short description of data set [4]: Terminal half life in CD1 (ICR) mouse at 3 mg/kg, iv. The data set is classed as ADME, organism-based. Set-up: dose 3 mg/kg, route intravenous. The conditions noted are these: in vivo, read-out: beta t1/2 (converted). The procedure, abridged:
as §1

Data set [5] is described as follows: Cmax in CD1 (ICR) mouse at 10 mg/kg, po. The data set is classed as ADME, organism-based. The settings on record: in vivo. Set-up: dose 10 mg/kg, route oral. The procedure, abridged:
as §1

Data set [6] is described as follows: Tmax in CD1 (ICR) mouse 10 mg/kg, po. The data set is classed as ADME, organism-based. Set-up: dose 10 mg/kg, route oral. The conditions noted are these: in vivo. The procedure, abridged:
as §1

Data set [7] can be described thus: AUC in CD1 (ICR) mouse at 10 mg/kg, po. Further details: dose 10 mg/kg, route oral. The conditions noted are these: plasma. It is filed as ADME, organism-based. In a few lines: as §1
The nature of data set [8]: Oral bioavailability in CD1 (ICR) mouse at 10 mg/kg. The data set is classed as ADME, organism-based. The conditions noted are these: in vivo. The procedure, abridged: as §1
A further data set relates to Liver microsomes. The data set can be described thus: Intrinsic clearance in human liver microsomes after 15 mins. It is filed as ADME, Microsome. The procedure, abridged:
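Compound at 0.3 μmol/L (0.03% DMSO final) was incubated with pooled human liver microsomes (0.1 mg/mL protein) and an NADPH-generating system at 37 °C for 0 and 15 min. Reactions were quenched with acetonitrile/methanol containing internal standard. Parent depletion was measured by LC/MS/MS. Values are the mean of six measurements.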

Turning to `CCc1nn2c(-c3c(OC)cc(COC)cc3OC)cccc2c1N(CC1CCOCC1)CC1CC1.Cc1ccc(S(=O)(=O)O)cc1`, the clearance in [1] is 43.3 mL/min/kg. In addition, in [2], the Vd came to 3.74 L/kg. For the same compound, the figures for the AUC in [3] and in data set [7] were 850 ng·h/mL and 870 ng·h/mL, respectively. In [4], the half-life was 2.2 h. For the same compound, the Cmax in [5] came to 320 ng/mL. In addition, the Tmax in [6] is 0.25 h. Also, the bioavailability in data set [8] worked out at 31%.
On to `CCc1nn2c(-c3c(C)cc(C)cc3OC)cccc2c1N(CC1CC1)CC1CC1`, for which the CLint in the data set on Liver microsomes came out at 1120 µL/min/mg.
The same measure, in the same setting: for `CCc1nn2c(-c3c(C)cc(C)cc3OC)cccc2c1N(CCOC)CC1CC1` the value was 1690 µL/min/mg; for `CCc1nn2c(-c3c(C)cc(C)cc3OC)cccc2c1N(CCCF)CC1CC1`, 1410 µL/min/mg.
Compound `CCc1nn2c(-c3c(C)cc(C)cc3OC)cccc2c1N(CC1CC1)CC1CCOC1` (centres undefined) gave a CLint in the data set on Liver microsomes of 1350 µL/min/mg.
The same measure, in the same setting: for `CCc1nn2c(-c3c(C)cc(C)cc3OC)cccc2c1N(CC1CC1)CC1CCCO1` (centres undefined) the value was 1230 µL/min/mg; for `CCc1nn2c(-c3c(C)cc(C)cc3OC)cccc2c1N(CC1CCOCC1)CC1CC1`, 450 µL/min/mg; for `CCc1nn2c(-c3c(OC)cc(C)cc3OC)cccc2c1N(CC1CCOCC1)CC1CC1`, 440 µL/min/mg.
The same measure, in the same setting: the value for `CCc1nn2c(-c3c(C)cc(OC)cc3OC)cccc2c1N(CC1CCOCC1)CC1CC1` was 450 µL/min/mg; that for `CCc1nn2c(-c3c(OC)cc(OC)cc3OC)cccc2c1N(CC1CCOCC1)CC1CC1` was 450 µL/min/mg.
On the same count and under the same terms, for `CCc1nn2c(-c3cc(OC)c(OC)cc3OC)cccc2c1N(CC1CCOCC1)CC1CC1` the value was 600 µL/min/mg.
Consider `CCc1nn2c(-c3c(OC)cc(COC)cc3OC)cccc2c1N(CC1CCOCC1)CC1CC1`, for which the CLint in the data set with Liver microsomes stood at 300 µL/min/mg.
Still for that read-out and setting: for `CCc1nn2c(-c3c(COC)cc(OC)cc3OC)cccc2c1N(CC1CCOCC1)CC1CC1` the value was 530 µL/min/mg; for `CCOCc1cc(OC)c(-c2cccc3c(N(CC4CCOCC4)CC4CC4)c(CC)nn23)c(OC)c1`, 520 µL/min/mg; for `CCc1nn2c(-c3c(OC)cccc3OC)cccc2c1N(CC1CCOCC1)CC1CC1`, 740 µL/min/mg.
The same measure, in the same setting: for `CCCN(CC1CCOCC1)c1c(CC)nn2c(-c3c(OC)cc(C)cc3OC)cccc12` the value was 890 µL/min/mg; for `CCCN(CC1CCOCC1)c1c(CC)nn2c(-c3c(OC)cc(COC)cc3OC)cccc12`, 700 µL/min/mg.
Same read-out and setting: the value for `COCc1cc(OC)c(-c2cccc3c(N(CC4CCOCC4)CC4CC4)c(OC)nn23)c(OC)c1` was 760 µL/min/mg; that for `COCc1cc(OC)c(-c2cccc3c(N(CC4CCOCC4)CC4CC4)c(SC)nn23)c(OC)c1` was 340 µL/min/mg.
As for `COCc1cc(OC)c(-c2cccc3c(N(CC4CCOCC4)CC4CC4)c(C)nn23)c(OC)c1`, the CLint with Liver microsomes came to 110 µL/min/mg.
On the same count and under the same terms, the value for `COCc1cc(OC)c(-c2cccc3c(N(CC4CCOCC4)CC4CC4)c(C#N)nn23)c(OC)c1` was 1100 µL/min/mg.
The same measure, in the same setting: for `COc1cc(C)cc(OC)c1-c1cccc2c(N(CC3CCOCC3)CC3CC3)c(OC)nn12` the value was 570 µL/min/mg.
